# Experimental data reported in ChEMBL document CHEMBL1127482 (J Med Chem, 1994).
# *1 amine or outer side, *2 acyl side, *3 side chain or, on linkers, in order; H or OH if unused. Where a SMILES comes first, the peptide text is derived from it. Bridges are numbered along the chain shown (N, C = ends). X1 = O=C(CC1(S[*:2])CCCCC1)[*:1]
# Assays:
# Homo sapiens = organism: Homo sapiens; test: Inhibition of 10 uM ADP induced platelet aggregation in human platelet rich citreated plasma (PRP); assay type: functional
# How it was run: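 Aggregation is read as the increase in light transmission in an aggregometer, with platelets used within 3 h of collection. IC50 comes from regression of dose-response curves for inhibition of maximal aggregation, adjusted against a standard run in each experiment.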
# [1] = biological target: Integrin alpha-IIb/beta-3 (Homo sapiens, UniProt P05106+P08514); test: Binding affinity against integrin alpha 2b-beta 3 in enzyme linked immunosorbent assay (ELISA); assay type: protein-complex assay
# How it was run: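 Purified human platelet αIIbβ3 (from outdated platelets, octyl glucoside extract) in TBS with 20 mM octyl glucoside, 2 mM MgCl2 and 2 mM CaCl2 binds to plate-coated human fibrinogen (10 µg/mL in TBS) with 10-fold serial peptide dilutions for 3 h at room temperature. Bound receptor is detected with rabbit anti-αIIbβ3, then HRP anti-rabbit IgG, with o-phenylenediamine/H2O2 at pH 5.0. IC50 is reported.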
# Integrin alpha-5/beta-1 = Integrin alpha-5/beta-1 (Homo sapiens, UniProt P05556+P08648); test: Binding affinity against integrin alpha5-beta1 in enzyme linked immunosorbent assay (ELISA); assay type: protein-complex assay
# Integrin alpha-V/beta-5 = Integrin alpha-V/beta-5 (Homo sapiens, UniProt P06756+P18084); test: Binding affinity against integrin alpha V-beta5 in enzyme linked immunosorbent assay (ELISA); assay type: protein-complex assay
# How it was run: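 It is added to wells coated with human vitronectin in 0.1 M carbonate, pH 9.6, with 10-fold serial peptide dilutions for 3 h at room temperature. Detection uses rabbit anti-VnR, HRP anti-rabbit IgG and o-phenylenediamine/H2O2.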
# Canis familiaris = organism: Canis familiaris; test: Effect of compound on template bleeding time in dogs; assay type: functional, Canis lupus familiaris
# Sequence of Integrin alpha-V/beta-5 (P06756 31-889 limits assumed): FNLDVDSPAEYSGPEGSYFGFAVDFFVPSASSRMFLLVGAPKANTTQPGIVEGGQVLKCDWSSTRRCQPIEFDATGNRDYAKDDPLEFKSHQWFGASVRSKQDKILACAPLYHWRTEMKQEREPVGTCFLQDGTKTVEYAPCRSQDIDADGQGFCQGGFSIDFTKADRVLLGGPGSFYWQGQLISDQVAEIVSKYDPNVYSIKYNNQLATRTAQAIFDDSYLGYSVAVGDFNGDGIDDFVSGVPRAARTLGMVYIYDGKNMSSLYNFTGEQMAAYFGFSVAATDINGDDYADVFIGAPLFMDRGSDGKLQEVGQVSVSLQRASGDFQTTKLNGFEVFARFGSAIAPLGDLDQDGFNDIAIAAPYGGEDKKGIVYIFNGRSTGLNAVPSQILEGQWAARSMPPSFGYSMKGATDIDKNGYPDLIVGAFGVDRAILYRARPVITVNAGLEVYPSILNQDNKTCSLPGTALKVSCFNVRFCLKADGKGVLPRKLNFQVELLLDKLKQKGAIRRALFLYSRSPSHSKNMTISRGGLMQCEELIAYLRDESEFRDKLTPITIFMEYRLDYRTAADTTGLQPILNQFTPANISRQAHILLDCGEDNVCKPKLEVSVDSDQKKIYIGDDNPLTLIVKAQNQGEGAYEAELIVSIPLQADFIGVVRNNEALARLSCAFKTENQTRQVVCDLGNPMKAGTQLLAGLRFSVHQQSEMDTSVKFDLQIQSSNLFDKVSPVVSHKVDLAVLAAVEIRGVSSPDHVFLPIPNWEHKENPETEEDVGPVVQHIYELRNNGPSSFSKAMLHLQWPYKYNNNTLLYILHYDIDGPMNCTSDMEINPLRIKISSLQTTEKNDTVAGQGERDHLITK
# Sequence of Integrin alpha-V/beta-5 (P06756 891-1048 limits assumed): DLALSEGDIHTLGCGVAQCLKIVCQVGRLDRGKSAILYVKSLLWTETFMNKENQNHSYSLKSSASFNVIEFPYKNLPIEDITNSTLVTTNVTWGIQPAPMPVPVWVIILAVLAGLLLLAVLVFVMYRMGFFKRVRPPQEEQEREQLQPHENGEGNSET
# Sequence of Integrin alpha-V/beta-5 (P18084 24-799 limits assumed): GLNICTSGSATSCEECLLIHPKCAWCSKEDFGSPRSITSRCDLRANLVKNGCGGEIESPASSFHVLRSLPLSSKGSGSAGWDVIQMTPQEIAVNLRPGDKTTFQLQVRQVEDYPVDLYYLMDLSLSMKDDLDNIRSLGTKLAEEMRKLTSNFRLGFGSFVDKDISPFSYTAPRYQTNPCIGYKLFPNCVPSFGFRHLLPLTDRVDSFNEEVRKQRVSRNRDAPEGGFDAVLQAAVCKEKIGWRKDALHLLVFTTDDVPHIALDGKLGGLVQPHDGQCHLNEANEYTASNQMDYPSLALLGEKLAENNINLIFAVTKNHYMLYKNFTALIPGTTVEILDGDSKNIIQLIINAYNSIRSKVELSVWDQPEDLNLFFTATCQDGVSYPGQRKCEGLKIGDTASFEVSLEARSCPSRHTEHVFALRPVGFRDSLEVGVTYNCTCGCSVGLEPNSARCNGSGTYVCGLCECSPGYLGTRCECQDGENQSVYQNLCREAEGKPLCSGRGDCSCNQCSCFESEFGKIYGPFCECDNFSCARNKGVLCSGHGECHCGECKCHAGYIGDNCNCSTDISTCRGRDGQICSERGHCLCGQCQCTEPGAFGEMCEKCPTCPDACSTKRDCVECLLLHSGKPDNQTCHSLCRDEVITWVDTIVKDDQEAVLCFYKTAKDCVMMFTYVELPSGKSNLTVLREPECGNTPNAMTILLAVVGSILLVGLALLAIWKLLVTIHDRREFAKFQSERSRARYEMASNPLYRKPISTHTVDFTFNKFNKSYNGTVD
# Sequence of Integrin alpha-IIb/beta-3 (P05106 27-788 limits assumed): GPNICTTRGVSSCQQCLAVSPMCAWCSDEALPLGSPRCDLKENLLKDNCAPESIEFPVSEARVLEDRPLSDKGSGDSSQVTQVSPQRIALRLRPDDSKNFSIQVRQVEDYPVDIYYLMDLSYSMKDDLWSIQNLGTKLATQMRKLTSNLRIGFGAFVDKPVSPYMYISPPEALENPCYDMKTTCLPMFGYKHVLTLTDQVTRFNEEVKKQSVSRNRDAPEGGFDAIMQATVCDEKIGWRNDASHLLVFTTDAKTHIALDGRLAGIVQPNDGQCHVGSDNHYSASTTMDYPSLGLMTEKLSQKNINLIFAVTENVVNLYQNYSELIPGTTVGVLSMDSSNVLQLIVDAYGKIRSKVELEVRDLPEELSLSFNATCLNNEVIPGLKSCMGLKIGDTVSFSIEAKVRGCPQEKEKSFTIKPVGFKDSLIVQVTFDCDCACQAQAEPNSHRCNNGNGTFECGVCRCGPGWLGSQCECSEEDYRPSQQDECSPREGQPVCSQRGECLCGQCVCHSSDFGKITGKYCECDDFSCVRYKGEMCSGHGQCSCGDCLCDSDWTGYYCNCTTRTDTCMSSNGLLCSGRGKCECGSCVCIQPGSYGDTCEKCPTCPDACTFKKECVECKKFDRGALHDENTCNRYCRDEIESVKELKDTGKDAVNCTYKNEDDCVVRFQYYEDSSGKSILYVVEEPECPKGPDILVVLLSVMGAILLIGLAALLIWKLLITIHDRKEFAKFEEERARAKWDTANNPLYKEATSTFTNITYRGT
# Sequence of Integrin alpha-IIb/beta-3 (P08514 32-887 limits assumed): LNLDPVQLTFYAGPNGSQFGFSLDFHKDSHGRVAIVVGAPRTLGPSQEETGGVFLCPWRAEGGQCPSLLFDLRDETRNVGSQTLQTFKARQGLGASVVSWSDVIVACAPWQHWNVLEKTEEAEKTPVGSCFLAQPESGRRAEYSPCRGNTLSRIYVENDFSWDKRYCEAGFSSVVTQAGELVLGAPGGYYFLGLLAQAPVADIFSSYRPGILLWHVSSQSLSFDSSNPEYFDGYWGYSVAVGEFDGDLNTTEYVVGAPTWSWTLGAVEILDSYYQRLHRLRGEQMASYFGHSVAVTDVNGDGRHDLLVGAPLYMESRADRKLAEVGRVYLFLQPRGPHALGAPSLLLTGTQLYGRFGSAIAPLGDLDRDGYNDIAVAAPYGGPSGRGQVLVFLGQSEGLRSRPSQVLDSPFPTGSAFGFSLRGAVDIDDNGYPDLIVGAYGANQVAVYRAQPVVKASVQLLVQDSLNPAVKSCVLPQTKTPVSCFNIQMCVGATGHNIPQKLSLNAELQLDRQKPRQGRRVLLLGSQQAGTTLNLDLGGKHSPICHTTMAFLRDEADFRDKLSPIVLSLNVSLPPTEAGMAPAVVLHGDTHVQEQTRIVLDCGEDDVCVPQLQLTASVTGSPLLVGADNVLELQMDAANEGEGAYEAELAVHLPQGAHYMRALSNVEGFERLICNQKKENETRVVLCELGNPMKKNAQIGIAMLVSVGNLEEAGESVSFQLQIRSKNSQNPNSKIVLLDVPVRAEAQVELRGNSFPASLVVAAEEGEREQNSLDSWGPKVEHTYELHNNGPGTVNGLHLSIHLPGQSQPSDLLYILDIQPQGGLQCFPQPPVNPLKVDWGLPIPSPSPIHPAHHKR
# Sequence of Integrin alpha-IIb/beta-3 (P08514 891-1039 limits assumed): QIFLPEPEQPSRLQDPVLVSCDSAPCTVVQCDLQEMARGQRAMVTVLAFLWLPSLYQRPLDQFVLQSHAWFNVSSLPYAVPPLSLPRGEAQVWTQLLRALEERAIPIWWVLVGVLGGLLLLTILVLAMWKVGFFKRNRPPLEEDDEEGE
Compound,IC50 (Homo sapiens),IC50 [1],IC50 (Integrin alpha-5/beta-1),IC50 (Integrin alpha-V/beta-5),Bleeding time (Canis familiaris)
N=C(N)NCCC[C@H](NC(=O)[C@@H]1CSSC2(CCCCC2)[C@H](NC(=O)[C@@H](N)CCCNC(=N)N)C(=O)NCC(=O)N[C@@H](Cc2c[nH]cn2)C(=O)N[C@@H](CCCNC(=N)N)C(=O)NCC(=O)N[C@@H](CC(=O)O)C(=O)N[C@@H](Cc2ccc(Cl)cc2)C(=O)N[C@@H](CCCNC(=N)N)C(=O)N1)C(=O)O,0.73 µM,,0.87 µM,15.3 µM,
NC(N)=NCCC[C@H](NC(=O)[C@@H]1CSSC2(CCCCC2)[C@H](NC(=O)[C@@H](N)CCCN=C(N)N)C(=O)NCC(=O)N[C@@H](Cc2c[nH]cn2)C(=O)N[C@@H](CCCN=C(N)N)C(=O)NCC(=O)N[C@@H](CC(=O)O)C(=O)N[C@@H](Cc2ccccc2)C(=O)N[C@@H](CCCN=C(N)N)C(=O)N1)C(=O)O,0.62 µM,0.04 µM,,,
COc1ccc(C[C@@H]2NC(=O)[C@H](CC(=O)O)NC(=O)CNC(=O)[C@H](CCCN=C(N)N)NC(=O)[C@H](Cc3c[nH]cn3)NC(=O)[C@H](CCCN=C(N)N)NC(=O)[C@@H](NC(=O)[C@@H](N)CCCN=C(N)N)C3(CCCCC3)SSC[C@@H](C(=O)N[C@@H](CCCN=C(N)N)C(=O)O)NC(=O)[C@H](CCCN=C(N)N)NC2=O)cc1,0.44 µM,0.07 µM,,,
COc1ccc(C[C@@H]2NC(=O)[C@H](CC(=O)O)NC(=O)CNC(=O)[C@H](CCCNC(=N)N)NC(=O)[C@@H]3CCCN3C(=O)[C@H](CC(N)=O)NC(=O)[C@@H](NC(C)=O)CSSC[C@@H](C(N)=O)NC(=O)[C@H](C)NC2=O)cc1,,,,,>30 min
COc1ccc(C[C@@H]2NC(=O)[C@H](CC(=O)O)NC(=O)CNC(=O)[C@H](CCCNC(=N)N)NC(=O)[C@@H]3CCCN3C(=O)[C@H](CC(N)=O)NC(=O)[C@@H](NC(C)=O)CSSC[C@@H](C(N)=O)NC(=O)[C@H](CCC(=O)O)NC2=O)cc1,,,,,> 30 min
COc1ccc(C[C@@H]2NC(=O)[C@H](CC(=O)O)NC(=O)CNC(=O)[C@H](CCCN=C(N)N)NC(=O)[C@@H]3CCCN3C(=O)[C@H](CC(N)=O)NC(=O)[C@@H](NC(C)=O)CSSC[C@@H](C(N)=O)NC(=O)[C@H](CCCN=C(N)N)NC2=O)cc1,,,,,3 min
NC(N)=NCCC[C@H](NC(=O)[C@@H]1CSSC2(CCCCC2)[C@H](NC(=O)[C@@H](N)CCCN=C(N)N)C(=O)NCC(=O)N[C@@H](Cc2c[nH]cn2)C(=O)N[C@@H](CCCN=C(N)N)C(=O)NCC(=O)N[C@@H](CC(=O)O)C(=O)N[C@@H](Cc2ccc3ccccc3c2)C(=O)N[C@@H](CCCN=C(N)N)C(=O)N1)C(=O)O,0.44 µM,0.07 µM,7.72 µM,,
NC(N)=NCCC[C@H](NC(=O)[C@@H]1CSSC2(CCCCC2)[C@H](NC(=O)[C@@H](N)CCCN=C(N)N)C(=O)NCC(=O)N[C@@H](Cc2c[nH]cn2)C(=O)N[C@@H](CCCN=C(N)N)C(=O)NCC(=O)N[C@@H](CC(=O)O)C(=O)N[C@@H](c2ccccc2)C(=O)N[C@@H](CCCN=C(N)N)C(=O)N1)C(=O)O,0.68 µM,0.02 µM,,,
COc1ccc(C[C@@H]2NC(=O)[C@H](CC(=O)O)NC(=O)CNC(=O)[C@H](CCCNC(=N)N)NC(=O)[C@@H]3CCCN3C(=O)[C@H](CC(N)=O)NC(=O)[C@@H](NC(C)=O)CSSC[C@@H](C(N)=O)NC(=O)[C@H](CC(C)C)NC2=O)cc1,,,,,21 min
COc1ccc(C[C@@H]2NC(=O)[C@H](CC(=O)O)NC(=O)CNC(=O)[C@H](CCCCN)NC(=O)[C@@H]3CCCN3C(=O)[C@H](CC(N)=O)NC(=O)[C@@H](NC(C)=O)CSSC[C@@H](C(N)=O)NC(=O)[C@H](CCCN=C(N)N)NC2=O)cc1,,,,,3.5 min

# Continued, in another order:
IC50 (Homo sapiens),IC50 [1],IC50 (Integrin alpha-5/beta-1),IC50 (Integrin alpha-V/beta-5),Compound,Bleeding time (Canis familiaris)
0.35 µM,0.03 µM,,,CCCCOc1ccc(C[C@@H]2NC(=O)[C@H](CC(=O)O)NC(=O)CNC(=O)[C@H](CCCNC(=N)N)NC(=O)[C@H](Cc3c[nH]cn3)NC(=O)CNC(=O)[C@@H](NC(=O)[C@@H](N)CCCNC(=N)N)C3(CCCCC3)SSC[C@@H](C(=O)N[C@@H](CCCNC(=N)N)C(=O)O)NC(=O)[C@H](CCCNC(=N)N)NC2=O)cc1,
,0.01 µM,4.19 µM,4.03 µM,N=C(N)NCCC[C@H](NC(=O)[C@@H]1CSSC2(CCCCC2)[C@H](NC(=O)[C@@H](N)CCCNC(=N)N)C(=O)NCC(=O)N[C@@H](Cc2c[nH]cn2)C(=O)N[C@@H](CCCNC(=N)N)C(=O)NCC(=O)N[C@@H](CC(=O)O)C(=O)N[C@@H](Cc2ccc(I)cc2)C(=O)N[C@@H](CCCNC(=N)N)C(=O)N1)C(=O)O,
,0.02 µM,0.98 µM,1.05 µM,COc1ccc(C[C@@H]2NC(=O)[C@H](CC(=O)O)NC(=O)CNC(=O)[C@H](CCCNC(=N)N)NC(=O)[C@H](Cc3c[nH]cn3)NC(=O)CNC(=O)[C@@H](NC(=O)[C@@H](N)CCCNC(=N)N)C3(CCCCC3)SSC[C@@H](C(=O)N[C@@H](CCCNC(=N)N)C(=O)O)NC(=O)[C@H](CCCNC(=N)N)NC2=O)cc1,
4.1 µM,0.03 µM,,0.34 µM,CC(C)C[C@@H]1NC(=O)[C@H](CC(=O)O)NC(=O)CNC(=O)[C@H](CCCNC(=N)N)NC(=O)[C@H](Cc2c[nH]cn2)NC(=O)CNC(=O)[C@@H](NC(=O)[C@@H](N)CCCNC(=N)N)C2(CCCC2)SSC[C@@H](C(=O)N[C@@H](CCCNC(=N)N)C(=O)O)NC(=O)[C@H](CCCNC(=N)N)NC1=O,
0.22 µM,0.004 µM,10 µM,8.4 µM,CCOc1ccc(C[C@@H]2NC(=O)[C@H](CC(=O)O)NC(=O)CNC(=O)[C@H](CCCN=C(N)N)NC(=O)[C@@H]3CCCN3C(=O)[C@H](CC(N)=O)NC(=O)[C@@H](NC(C)=O)CSSC[C@@H](C(N)=O)NC(=O)[C@H](CCCN=C(N)N)NC2=O)cc1,
0.84 µM,0.017 µM,,4.8 µM,CC(=O)N[C@H]1CSSC[C@@H](C(N)=O)NC(=O)[C@H](CCCN=C(N)N)NC(=O)[C@H](Cc2ccc([N+](=O)[O-])cc2)NC(=O)[C@H](CC(=O)O)NC(=O)CNC(=O)[C@H](CCCN=C(N)N)NC(=O)[C@@H]2CCCN2C(=O)[C@H](CC(N)=O)NC1=O,
9.6 µM,0.04 µM,,4.93 µM,CC(C)C[C@@H]1NC(=O)[C@H](CC(=O)O)NC(=O)CNC(=O)[C@H](CCCNC(=N)N)NC(=O)[C@H](Cc2c[nH]cn2)NC(=O)CNC(=O)[C@@H](NC(=O)[C@@H](N)CCCNC(=N)N)C(C)(C)SSC[C@@H](C(=O)N[C@@H](CCCNC(=N)N)C(=O)O)NC(=O)[C@H](CCCNC(=N)N)NC1=O,
3 µM,0.4 µM,,1.58 µM,CC(C)C[C@@H]1NC(=O)[C@H](CC(=O)O)NC(=O)CNC(=O)[C@H](CCCNC(=N)N)NC(=O)[C@H](Cc2c[nH]cn2)NC(=O)CNC(=O)[C@@H](NC(=O)[C@@H](N)CCCNC(=N)N)C2(CCCCC2)SSC[C@@H](C(=O)N[C@@H](CCCNC(=N)N)C(=O)O)NC(=O)[C@H](CCCNC(=N)N)NC1=O,
0.21 µM,0.43 µM,1.2 µM,4.3 µM,CC[C@H](C)[C@@H]1NC(=O)[C@@H](NC(C)=O)CSSC[C@@H](C(N)=O)NC(=O)[C@H](CCCN=C(N)N)NC(=O)[C@H](Cc2ccc([N+](=O)[O-])cc2)NC(=O)[C@H](CC(=O)O)NC(=O)CNC(=O)[C@H](CCCN=C(N)N)NC(=O)[C@@H]2CCCN2C1=O,
,0.016 µM,6 µM,> 10 µM,CCCCOc1ccc(C[C@@H]2NC(=O)[C@H](CC(=O)O)NC(=O)CNC(=O)[C@H](CCCNC(=N)N)NC(=O)[C@@H]3CCCN3C(=O)[C@H]([C@@H](C)CC)NC(=O)[C@@H](NC(C)=O)CSSC[C@@H](C(N)=O)NC(=O)[C@H](CCCNC(=N)N)NC2=O)cc1,
4.1 µM,0.15 µM,,10 µM,CC(C)C[C@@H]1NC(=O)[C@H](CC(=O)O)NC(=O)CNC(=O)[C@H](CCCNC(=N)N)NC(=O)[C@H](Cc2c[nH]cn2)NC(=O)CNC(=O)[C@H](NC(=O)[C@@H](N)CCCNC(=N)N)C(C)(C)SSC[C@@H](C(=O)N[C@@H](CCCNC(=N)N)C(=O)O)NC(=O)[C@H](CCCNC(=N)N)NC1=O,
0.28 µM,0.002 µM,,,CC[C@H](C)[C@@H]1NC(=O)[C@H](NC(C)=O)C(C)(C)SSC[C@@H](C(N)=O)NC(=O)[C@H](CCCNC(=N)N)NC(=O)[C@H](Cc2ccc(OC)cc2)NC(=O)[C@H](CC(=O)O)NC(=O)CNC(=O)[C@H](CCCNC(=N)N)NC(=O)[C@@H]2CCCN2C1=O,
0.45 µM,0.014 µM,2.1 µM,10 µM,CC[C@H](C)[C@@H]1NC(=O)[C@@H](NC(C)=O)CSSC[C@@H](C(N)=O)NC(=O)[C@H](CCCN=C(N)N)NC(=O)[C@H](Cc2ccccc2)NC(=O)[C@H](CC(=O)O)NC(=O)CNC(=O)[C@H](CCCN=C(N)N)NC(=O)[C@@H]2CCCN2C1=O (Ac-CIPRGDFRC-NH2; disulfide 1-9),
,0.003 µM,4.5 µM,> 10 µM,CC[C@H](C)[C@@H]1NC(=O)[C@@H](NC(C)=O)CSSC[C@@H](C(N)=O)NC(=O)[C@H](CCCNC(=N)N)NC(=O)[C@H](Cc2ccc(O)cc2)NC(=O)[C@H](CC(=O)O)NC(=O)CNC(=O)[C@H](CCCNC(=N)N)NC(=O)[C@@H]2CCCN2C1=O (Ac-CIPRGDYRC-NH2; disulfide 1-9),
5.9 µM,0.02 µM,,10 µM,CC(C)C[C@@H]1NC(=O)[C@H](CC(=O)O)NC(=O)CNC(=O)[C@H](CCCNC(=N)N)NC(=O)[C@H](Cc2c[nH]cn2)NC(=O)CNC(=O)CC2(CCCCC2)SSC[C@@H](C(=O)N[C@@H](C)C(=O)O)NC(=O)[C@H](CCCNC(=N)N)NC1=O (GHRGDLRCA-OH; linker N-8 via X1),
